A value given as a limit tells only on which side of the number the result lay.

Assay [1] addresses T1, N-lysine methyltransferase KMT5A (Homo sapiens, UniProt Q9NQR1).
T1 sequence (Q9NQR1 whole entry): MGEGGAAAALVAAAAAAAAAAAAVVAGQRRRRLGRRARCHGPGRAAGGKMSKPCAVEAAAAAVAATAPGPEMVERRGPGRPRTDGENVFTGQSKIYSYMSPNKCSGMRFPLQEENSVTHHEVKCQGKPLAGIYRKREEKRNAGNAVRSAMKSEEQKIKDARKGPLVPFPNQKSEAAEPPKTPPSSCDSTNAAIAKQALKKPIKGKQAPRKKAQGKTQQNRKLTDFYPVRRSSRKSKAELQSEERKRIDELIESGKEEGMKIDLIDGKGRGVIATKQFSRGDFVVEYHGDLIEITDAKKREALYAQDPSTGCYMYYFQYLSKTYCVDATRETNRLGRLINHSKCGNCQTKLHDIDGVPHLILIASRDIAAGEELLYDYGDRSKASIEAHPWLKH

Assay [2] deals with N-lysine methyltransferase SMYD2 (Homo sapiens, UniProt Q9NRG4). The experiment in a line: Inhibition of SMYD2 (unknown origin) assessed as incorporation of tritium-labeled methyl group to lysine or arginine residues of peptide substrate by radioactive assay. The method in brief: (§1)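 Enzymes (PRMT5 as PRMT5-MEP50 complex, MLL1 as MLL1 complex) in 20 μL reactions with 3H-SAM and substrates near each enzyme's Km; compound at 100 nM to 100 μM. Stopped with 7.5 M guanidine HCl, diluted in 20 mM Tris pH 8.0, incubated 1 h on streptavidin FlashPlate, read as CPM. No-compound CPM was 100% activity; no-enzyme CPM was 0% background.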

For assay [3], the target named is Histone-lysine N-methyltransferase KMT5B (Homo sapiens, UniProt Q4FZB7). The experiment in a line: Inhibition of SUV420H1 (unknown origin) assessed as incorporation of tritium-labeled methyl group to lysine or arginine residues of peptide substrate by radioactive assay. Put shortly:
as §1

The target in assay [4] is DNA (cytosine-5)-methyltransferase 1 (Homo sapiens, UniProt P26358). The experiment in a line: Inhibition of DNMT1 (unknown origin) assessed as using dsDNA substrate by radioactive assay.
Assay [5] addresses Histone-lysine N-methyltransferase 2A (Homo sapiens, UniProt Q03164). The experiment in a line: Inhibition of MLL1 (unknown origin) assessed as incorporation of tritium-labeled methyl group to lysine or arginine residues of peptide substrate by radioactive assay. Put shortly:
as §1

The target in assay [6] is Protein arginine N-methyltransferase 1 (Homo sapiens, UniProt Q99873). The experiment in a line: Inhibition of PRMT1 (unknown origin) assessed as incorporation of tritium-labeled methyl group to lysine or arginine residues of peptide substrate by radioactive assay. Put shortly:
as §1

Assay [7] addresses Histone-lysine N-methyltransferase SETDB1 (Homo sapiens, UniProt Q15047). Description: Inhibition of SETDB1 (unknown origin) assessed as incorporation of tritium-labeled methyl group to lysine or arginine residues of peptide substrate by radioactive assay. The method in brief:
as §1

The target of assay [8] is Histone-lysine N-methyltransferase KMT5C (Homo sapiens, UniProt Q86Y97). The experiment in a line: Inhibition of SUV420H2 (unknown origin) assessed as incorporation of tritium-labeled methyl group to lysine or arginine residues of peptide substrate by radioactive assay. The method in brief:
as §1

The target in assay [9] is Histone-lysine N-methyltransferase, H3 lysine-79 specific (Homo sapiens, UniProt Q8TEK3). The experiment in a line: Inhibition of DOT1L (unknown origin) by filter-based assay. The method in brief: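 Filter-format tritium assay: 20 μL reaction with 3H-SAM and substrates near Km, compound at 100 nM to 100 μM, incubated 1 h at room temperature. Precipitated with 10% TCA on filter plates, washed twice with 10% TCA and once with ethanol, scintillant added, CPM counted. No-compound CPM was 100% activity; no-enzyme CPM was 0%.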

Assay [10] has as its target T2, Histone-lysine N-methyltransferase SETD7 (Homo sapiens, UniProt Q8WTS6).
T2 sequence (Q8WTS6 whole entry): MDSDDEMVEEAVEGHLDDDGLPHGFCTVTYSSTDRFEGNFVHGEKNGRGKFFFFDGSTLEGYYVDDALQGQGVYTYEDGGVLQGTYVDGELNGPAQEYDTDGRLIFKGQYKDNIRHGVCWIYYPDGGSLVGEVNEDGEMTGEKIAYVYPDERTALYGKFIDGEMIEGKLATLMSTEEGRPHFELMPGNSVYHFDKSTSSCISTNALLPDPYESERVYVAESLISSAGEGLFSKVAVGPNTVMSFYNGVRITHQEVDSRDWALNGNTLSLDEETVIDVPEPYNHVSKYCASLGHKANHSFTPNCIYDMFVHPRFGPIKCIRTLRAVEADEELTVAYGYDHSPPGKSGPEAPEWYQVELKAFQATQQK
The experiment in a line: Inhibition of SETD7 (unknown origin) assessed as incorporation of tritium-labeled methyl group to lysine or arginine residues of peptide substrate by radioactive assay. The method in brief:
as §1

Assay [11] has as its target T3, Histone-lysine N-methyltransferase EHMT2 (Homo sapiens, UniProt Q96KQ7).
T3 sequence (Q96KQ7 whole entry): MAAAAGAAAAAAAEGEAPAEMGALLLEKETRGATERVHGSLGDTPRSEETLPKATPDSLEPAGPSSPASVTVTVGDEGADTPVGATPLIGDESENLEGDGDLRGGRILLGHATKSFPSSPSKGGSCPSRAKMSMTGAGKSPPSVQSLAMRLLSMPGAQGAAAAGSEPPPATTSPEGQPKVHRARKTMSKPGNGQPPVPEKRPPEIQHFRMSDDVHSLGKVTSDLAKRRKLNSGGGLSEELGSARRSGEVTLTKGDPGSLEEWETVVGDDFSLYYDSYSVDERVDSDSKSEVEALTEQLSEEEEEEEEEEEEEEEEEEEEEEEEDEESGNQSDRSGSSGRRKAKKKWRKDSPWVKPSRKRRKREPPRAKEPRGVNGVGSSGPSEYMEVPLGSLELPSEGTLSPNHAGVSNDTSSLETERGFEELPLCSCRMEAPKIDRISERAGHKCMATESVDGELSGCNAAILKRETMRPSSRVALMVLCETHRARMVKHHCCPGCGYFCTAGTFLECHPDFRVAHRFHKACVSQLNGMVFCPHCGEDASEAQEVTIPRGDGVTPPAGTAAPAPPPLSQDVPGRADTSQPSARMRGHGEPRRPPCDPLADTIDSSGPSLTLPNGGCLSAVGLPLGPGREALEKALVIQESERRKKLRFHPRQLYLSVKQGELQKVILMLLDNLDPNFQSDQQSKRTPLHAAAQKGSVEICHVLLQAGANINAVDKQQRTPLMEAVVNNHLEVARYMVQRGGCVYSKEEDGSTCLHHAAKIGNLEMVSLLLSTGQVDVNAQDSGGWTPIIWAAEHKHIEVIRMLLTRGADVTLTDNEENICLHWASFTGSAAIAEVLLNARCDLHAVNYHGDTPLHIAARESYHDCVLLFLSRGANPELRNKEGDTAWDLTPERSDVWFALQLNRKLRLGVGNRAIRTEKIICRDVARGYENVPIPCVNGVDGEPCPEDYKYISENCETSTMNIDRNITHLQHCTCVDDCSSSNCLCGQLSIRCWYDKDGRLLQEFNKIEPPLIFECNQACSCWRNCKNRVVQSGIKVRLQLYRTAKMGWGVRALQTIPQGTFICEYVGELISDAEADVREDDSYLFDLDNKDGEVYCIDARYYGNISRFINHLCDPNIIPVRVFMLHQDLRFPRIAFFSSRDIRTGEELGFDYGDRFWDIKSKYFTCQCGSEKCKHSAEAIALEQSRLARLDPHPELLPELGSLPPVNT
Description: Inhibition of G9a (unknown origin) assessed as incorporation of tritium-labeled methyl group to lysine or arginine residues of peptide substrate by radioactive assay. Put shortly:
as §1

The target of assay [12] is Protein arginine N-methyltransferase 3 (Homo sapiens, UniProt O60678). The experiment in a line: Inhibition of PRMT3 (unknown origin) assessed as incorporation of tritium-labeled methyl group to lysine or arginine residues of peptide substrate by radioactive assay. The method in brief:
as §1

The target of assay [13] is Histone-lysine N-methyltransferase SUV39H2 (Homo sapiens, UniProt Q9H5I1). The experiment in a line: Inhibition of SUV39H2 (unknown origin) assessed as incorporation of tritium-labeled methyl group to lysine or arginine residues of peptide substrate by radioactive assay. The method in brief:
as §1

Assay [14] concerns the target Protein arginine N-methyltransferase 5 (Homo sapiens, UniProt O14744). The experiment in a line: Inhibition of PRMT5 (unknown origin) assessed as incorporation of tritium-labeled methyl group to lysine or arginine residues of peptide substrate by radioactive assay. Put shortly:
as §1

The target in assay [15] is T4, Histone-lysine N-methyltransferase EHMT1 (Homo sapiens, UniProt Q9H9B1).
T4 sequence (Q9H9B1 whole entry): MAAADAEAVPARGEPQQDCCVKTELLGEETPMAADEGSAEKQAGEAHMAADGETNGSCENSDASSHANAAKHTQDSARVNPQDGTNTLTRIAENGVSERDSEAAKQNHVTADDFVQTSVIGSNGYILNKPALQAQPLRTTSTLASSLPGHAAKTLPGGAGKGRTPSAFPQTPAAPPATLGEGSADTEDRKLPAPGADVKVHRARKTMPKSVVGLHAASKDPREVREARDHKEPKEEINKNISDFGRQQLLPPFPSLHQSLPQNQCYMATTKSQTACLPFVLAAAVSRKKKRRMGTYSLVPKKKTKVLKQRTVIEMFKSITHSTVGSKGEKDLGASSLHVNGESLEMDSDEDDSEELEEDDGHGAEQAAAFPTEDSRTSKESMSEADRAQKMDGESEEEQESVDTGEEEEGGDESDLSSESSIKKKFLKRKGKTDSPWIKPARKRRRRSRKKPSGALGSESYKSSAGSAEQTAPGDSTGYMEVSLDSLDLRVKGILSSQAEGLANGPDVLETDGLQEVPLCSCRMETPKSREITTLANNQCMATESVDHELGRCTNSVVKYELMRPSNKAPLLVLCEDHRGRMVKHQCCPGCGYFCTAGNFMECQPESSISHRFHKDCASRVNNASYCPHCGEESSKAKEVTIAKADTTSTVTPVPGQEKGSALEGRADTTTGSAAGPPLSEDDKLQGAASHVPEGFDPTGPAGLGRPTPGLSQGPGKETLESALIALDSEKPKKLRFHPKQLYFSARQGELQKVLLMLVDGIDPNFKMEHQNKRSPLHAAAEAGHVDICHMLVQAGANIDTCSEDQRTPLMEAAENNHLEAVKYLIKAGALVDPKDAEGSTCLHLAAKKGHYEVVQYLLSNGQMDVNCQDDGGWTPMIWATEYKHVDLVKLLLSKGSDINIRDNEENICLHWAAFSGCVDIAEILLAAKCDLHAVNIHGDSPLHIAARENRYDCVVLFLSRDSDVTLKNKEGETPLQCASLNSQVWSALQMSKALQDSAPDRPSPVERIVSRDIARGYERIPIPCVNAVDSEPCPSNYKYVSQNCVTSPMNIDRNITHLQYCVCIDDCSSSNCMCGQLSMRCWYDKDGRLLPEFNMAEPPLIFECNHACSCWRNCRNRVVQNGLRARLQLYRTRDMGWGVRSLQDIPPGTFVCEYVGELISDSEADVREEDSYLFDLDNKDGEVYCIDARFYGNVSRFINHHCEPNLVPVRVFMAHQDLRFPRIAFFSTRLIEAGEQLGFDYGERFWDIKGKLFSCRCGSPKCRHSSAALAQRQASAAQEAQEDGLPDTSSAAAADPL
The experiment in a line: Inhibition of GLP (unknown origin) assessed as incorporation of tritium-labeled methyl group to lysine or arginine residues of peptide substrate by radioactive assay. Put shortly:
as §1

In assay [16] the target is T1, N-lysine methyltransferase KMT5A. The source holds these as a separate data set.

Histone-lysine N-methyltransferase 2A, sequence (Q03164 1-2718 limits assumed): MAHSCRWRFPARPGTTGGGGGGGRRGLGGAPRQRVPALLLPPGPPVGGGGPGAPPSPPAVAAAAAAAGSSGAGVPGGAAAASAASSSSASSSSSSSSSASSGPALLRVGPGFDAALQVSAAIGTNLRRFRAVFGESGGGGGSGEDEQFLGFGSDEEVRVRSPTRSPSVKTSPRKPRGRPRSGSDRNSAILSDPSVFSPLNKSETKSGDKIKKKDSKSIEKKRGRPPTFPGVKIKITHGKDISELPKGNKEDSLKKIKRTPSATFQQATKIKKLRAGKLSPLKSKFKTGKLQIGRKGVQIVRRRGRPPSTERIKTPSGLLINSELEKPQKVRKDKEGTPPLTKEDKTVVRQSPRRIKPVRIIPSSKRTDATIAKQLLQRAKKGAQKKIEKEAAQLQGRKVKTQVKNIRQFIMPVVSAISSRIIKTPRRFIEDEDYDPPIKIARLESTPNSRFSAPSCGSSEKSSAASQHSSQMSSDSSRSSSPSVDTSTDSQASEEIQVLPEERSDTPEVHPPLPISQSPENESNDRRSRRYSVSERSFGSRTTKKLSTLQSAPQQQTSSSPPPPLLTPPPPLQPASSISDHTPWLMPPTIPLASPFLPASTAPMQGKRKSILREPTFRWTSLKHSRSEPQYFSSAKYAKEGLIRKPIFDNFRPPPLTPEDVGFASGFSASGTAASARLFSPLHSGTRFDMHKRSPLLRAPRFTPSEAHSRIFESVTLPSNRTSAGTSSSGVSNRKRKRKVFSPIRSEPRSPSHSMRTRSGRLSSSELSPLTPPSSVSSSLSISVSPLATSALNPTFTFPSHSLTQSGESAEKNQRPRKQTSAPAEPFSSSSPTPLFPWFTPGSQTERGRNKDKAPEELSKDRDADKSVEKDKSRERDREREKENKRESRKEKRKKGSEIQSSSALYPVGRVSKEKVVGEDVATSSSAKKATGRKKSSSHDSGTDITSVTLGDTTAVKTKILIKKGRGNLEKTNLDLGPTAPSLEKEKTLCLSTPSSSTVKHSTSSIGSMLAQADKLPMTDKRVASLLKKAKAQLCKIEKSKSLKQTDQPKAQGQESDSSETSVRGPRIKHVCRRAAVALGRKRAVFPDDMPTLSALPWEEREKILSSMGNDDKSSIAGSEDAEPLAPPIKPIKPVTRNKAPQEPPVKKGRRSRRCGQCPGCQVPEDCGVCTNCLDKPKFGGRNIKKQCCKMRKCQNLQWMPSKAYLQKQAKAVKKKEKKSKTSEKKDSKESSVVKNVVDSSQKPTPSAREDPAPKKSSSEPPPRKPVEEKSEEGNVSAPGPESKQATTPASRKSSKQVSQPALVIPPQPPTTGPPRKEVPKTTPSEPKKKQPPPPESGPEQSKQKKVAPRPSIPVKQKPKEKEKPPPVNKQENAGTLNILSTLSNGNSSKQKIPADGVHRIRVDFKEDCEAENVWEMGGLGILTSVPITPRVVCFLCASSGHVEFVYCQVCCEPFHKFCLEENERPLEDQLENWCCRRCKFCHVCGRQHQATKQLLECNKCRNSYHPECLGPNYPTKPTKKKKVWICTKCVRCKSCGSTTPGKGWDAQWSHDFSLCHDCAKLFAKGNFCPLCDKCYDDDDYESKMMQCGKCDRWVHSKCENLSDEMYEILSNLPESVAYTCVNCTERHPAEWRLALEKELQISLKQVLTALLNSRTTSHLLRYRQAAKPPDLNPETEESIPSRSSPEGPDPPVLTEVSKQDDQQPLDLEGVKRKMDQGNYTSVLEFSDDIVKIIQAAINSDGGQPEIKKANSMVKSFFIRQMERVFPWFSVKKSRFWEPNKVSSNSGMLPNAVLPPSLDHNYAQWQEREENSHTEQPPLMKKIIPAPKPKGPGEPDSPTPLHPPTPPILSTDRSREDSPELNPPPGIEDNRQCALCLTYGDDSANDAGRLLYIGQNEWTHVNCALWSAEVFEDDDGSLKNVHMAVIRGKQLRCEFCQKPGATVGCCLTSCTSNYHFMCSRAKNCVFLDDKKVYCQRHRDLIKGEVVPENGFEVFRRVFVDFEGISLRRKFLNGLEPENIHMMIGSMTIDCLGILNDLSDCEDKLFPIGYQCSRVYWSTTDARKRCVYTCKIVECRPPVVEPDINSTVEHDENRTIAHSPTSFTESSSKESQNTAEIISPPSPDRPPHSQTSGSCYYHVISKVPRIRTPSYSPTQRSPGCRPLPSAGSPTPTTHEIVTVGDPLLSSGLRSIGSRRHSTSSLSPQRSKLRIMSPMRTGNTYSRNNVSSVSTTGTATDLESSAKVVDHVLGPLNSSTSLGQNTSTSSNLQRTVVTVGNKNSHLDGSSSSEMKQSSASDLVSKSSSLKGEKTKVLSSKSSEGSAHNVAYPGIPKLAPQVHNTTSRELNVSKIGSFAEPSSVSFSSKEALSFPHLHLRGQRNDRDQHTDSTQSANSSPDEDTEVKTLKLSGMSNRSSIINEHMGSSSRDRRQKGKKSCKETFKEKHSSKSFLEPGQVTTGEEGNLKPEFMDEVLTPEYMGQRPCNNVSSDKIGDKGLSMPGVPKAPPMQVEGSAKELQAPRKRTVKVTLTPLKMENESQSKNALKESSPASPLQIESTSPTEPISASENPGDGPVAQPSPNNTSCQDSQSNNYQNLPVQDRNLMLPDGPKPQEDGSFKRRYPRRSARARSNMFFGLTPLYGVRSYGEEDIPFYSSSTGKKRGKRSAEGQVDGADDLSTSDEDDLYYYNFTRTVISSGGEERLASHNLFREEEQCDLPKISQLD
Histone-lysine N-methyltransferase 2A, sequence (Q03164 2719-3969 limits assumed): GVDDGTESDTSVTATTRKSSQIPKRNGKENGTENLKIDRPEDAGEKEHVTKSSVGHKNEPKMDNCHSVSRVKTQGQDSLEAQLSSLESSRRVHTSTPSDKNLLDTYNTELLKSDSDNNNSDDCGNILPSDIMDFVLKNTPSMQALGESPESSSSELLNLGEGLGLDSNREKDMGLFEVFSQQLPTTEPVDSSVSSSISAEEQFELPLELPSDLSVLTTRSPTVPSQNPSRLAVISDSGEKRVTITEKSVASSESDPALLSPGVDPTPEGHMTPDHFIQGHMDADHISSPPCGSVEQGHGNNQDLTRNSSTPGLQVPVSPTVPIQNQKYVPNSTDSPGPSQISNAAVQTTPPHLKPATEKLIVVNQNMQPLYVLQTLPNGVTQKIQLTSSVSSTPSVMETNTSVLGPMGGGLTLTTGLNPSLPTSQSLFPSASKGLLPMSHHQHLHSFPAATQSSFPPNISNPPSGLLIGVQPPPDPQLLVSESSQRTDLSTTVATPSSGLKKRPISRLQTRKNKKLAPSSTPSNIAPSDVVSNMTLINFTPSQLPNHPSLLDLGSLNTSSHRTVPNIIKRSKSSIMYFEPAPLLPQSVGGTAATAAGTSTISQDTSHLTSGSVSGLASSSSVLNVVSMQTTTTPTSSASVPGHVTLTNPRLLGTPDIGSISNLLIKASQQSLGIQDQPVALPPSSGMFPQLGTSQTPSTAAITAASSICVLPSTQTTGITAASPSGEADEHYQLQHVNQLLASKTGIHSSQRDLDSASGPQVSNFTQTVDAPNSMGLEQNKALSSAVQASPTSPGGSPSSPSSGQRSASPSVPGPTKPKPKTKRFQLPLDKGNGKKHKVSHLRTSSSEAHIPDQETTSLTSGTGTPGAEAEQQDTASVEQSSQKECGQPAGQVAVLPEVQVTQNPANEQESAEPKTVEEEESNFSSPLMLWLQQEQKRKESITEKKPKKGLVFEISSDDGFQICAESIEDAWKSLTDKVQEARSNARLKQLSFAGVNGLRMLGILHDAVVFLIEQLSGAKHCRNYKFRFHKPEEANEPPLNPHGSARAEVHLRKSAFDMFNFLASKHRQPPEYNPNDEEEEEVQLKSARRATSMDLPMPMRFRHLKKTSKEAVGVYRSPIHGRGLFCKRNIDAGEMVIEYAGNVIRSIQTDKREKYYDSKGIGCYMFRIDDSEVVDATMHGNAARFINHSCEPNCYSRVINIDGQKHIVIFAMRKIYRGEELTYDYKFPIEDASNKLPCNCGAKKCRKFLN
Protein arginine N-methyltransferase 5, sequence (O14744 whole entry): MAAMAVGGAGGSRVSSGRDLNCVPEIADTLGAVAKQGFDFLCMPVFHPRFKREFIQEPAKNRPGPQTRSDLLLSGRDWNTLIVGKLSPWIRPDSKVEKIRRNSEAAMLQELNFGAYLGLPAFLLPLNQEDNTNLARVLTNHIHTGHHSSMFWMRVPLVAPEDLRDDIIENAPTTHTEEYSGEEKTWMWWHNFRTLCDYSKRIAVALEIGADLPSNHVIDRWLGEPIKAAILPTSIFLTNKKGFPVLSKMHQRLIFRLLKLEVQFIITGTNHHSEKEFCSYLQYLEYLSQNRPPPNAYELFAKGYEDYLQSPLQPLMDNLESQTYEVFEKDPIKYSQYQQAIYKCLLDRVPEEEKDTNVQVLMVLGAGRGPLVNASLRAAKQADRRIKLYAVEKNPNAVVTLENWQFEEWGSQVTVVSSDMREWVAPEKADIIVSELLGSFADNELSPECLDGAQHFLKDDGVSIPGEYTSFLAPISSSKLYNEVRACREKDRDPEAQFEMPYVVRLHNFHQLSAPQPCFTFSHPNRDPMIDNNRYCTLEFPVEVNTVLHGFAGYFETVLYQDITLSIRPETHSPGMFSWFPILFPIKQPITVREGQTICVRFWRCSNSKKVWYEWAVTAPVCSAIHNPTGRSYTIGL
Protein arginine N-methyltransferase 3, sequence (O60678 whole entry): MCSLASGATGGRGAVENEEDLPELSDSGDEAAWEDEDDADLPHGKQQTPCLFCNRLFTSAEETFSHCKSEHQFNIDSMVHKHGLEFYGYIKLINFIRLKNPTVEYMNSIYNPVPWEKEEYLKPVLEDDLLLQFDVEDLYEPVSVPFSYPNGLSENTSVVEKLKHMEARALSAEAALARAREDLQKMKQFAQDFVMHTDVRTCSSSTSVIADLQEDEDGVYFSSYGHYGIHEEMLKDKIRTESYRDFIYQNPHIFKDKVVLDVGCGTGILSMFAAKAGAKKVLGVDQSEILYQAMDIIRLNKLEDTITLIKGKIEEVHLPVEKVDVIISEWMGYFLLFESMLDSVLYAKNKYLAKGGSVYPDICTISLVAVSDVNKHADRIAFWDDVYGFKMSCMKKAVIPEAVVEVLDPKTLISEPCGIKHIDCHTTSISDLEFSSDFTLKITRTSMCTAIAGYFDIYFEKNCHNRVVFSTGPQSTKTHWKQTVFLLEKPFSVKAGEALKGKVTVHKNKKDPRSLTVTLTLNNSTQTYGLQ

What is called IC50 is the concentration at which inhibition is half-maximal. `COc1cc2nc(NC3CCCCC3)nc(NCCCCCN3CCCC3)c2cc1OC`: the IC50 in assay [1] is > 250 µM.
In the case of `COc1cc2nc(N3CCCC3)nc(NCCCCCN3CCCC3)c2cc1OC`, the IC50 in assay [2], in assay [3], in assay [4], in assay [5], in [6] and in assay [7] was > 100 µM in each case. Further, the 50% inhibitory concentration (IC50) in assay [8], in assay [9], in assay [10], in assay [11], in assay [12] and in assay [13] was > 100 µM throughout. The IC50 in [14] and in assay [15] was > 100 µM in each case.
For the compound `COc1cc2nc(NC3CCCC3)nc(NCCCCCN3CCCC3)c2cc1OC`, in assay [1], the IC50 was > 250 µM.
As for `COc1cc2nc(N3CCCC3)nc(N(C)CCCCCN3CCCC3)c2cc1OC`, the IC50 result in assay [16] is “Not Active”; in assay [1], > 250 µM.

The record behind these values is ChEMBL document CHEMBL3351294, “Discovery of a selective, substrate-competitive inhibitor of the lysine methyltransferase SETD8” (J Med Chem, 2014).
